Assay outcomes deposited in PubChem BioAssay by The Scripps Research Institute Molecular Screening Center.
Compounds with a hit are over-represented: about 2.8% of the library has one in this group of screens.
PAFAH1B3 inh: PAFAH1B3 (human) inhibition. recombinant PAFAH1B3, FP-rhodamine probe, fluorescence polarization. inhibition, % at 3.39 µM. actives 0.28% (n = 340,000);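 active = inhibition above the screen-wide average of all tested compounds plus 3 SD, cut at about 25% in these data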;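 also: 0% = enzyme with DMSO only and 100% = wells lacking PAFAH1B3 protein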
Target sequence (Q15102 whole entry, looked up): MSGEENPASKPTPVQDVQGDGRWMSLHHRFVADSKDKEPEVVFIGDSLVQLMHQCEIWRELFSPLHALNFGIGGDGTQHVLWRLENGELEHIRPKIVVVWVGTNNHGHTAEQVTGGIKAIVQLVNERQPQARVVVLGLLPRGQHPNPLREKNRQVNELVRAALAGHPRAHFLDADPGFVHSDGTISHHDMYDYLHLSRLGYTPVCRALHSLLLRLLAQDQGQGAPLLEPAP
HTRA1 inhibitor: inhibitors of human serine peptidase HTRA1; recombinant HTRA1, FP-rhodamine activity-based probe, fluorescence polarization; inhibition, % at 5.96 µM; AID 504803; Q92743; actives 0.5% (n = 340,000); in the data active = inhibition above about 36%;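 also: 0% = enzyme with DMSO and 100% = wells lacking enzyme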
mABHD4 FP: inhibitors of mouse ABHD4. purified mABHD4, FP-Rh probe fluorescence polarization. actives 0.54% (n = 370,000). Q8VD66. inhibition, % at 8.92 µM;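 active = inhibition exceeding the mean over every tested compound plus 3 SD, cut at about 30% in these data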;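 also: 0% = plate median of compound wells and 100% = S159A mutant with DMSO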
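Assay system: mouse ABHD4 enzyme, wild type / Also added: fluorescent activity-based probe FP-Rh / Doses: single nominal dose of 8.92 µM, 0.89% DMSO final / Timing: 45 min compound pre-incubation plus 60 min probe step, 25 °C / Signal: FP readout, ex 525 nm / em 598 nm / Control set: S159A mutant/DMSO as 100%, compound-well median as 0%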
PAFAH1B2 FP inh: blocks human PAF acetylhydrolase 1b catalytic subunit 2; P68402; recombinant PAFAH1B2, FP-rhodamine activity probe, fluorescence polarization; inhibition, % at 3.39 µM; actives 1.2% (n = 340,000);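 active = inhibition above the mean of all tested compounds plus 3 SD, cut at about 24% in these data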;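 also: 0% = enzyme with DMSO and 100% = wells lacking PAFAH1B2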
pPAFAH inh: inhibitors of human plasma PAF acetylhydrolase (pPAFAH); Q13093; recombinant pPAFAH, FP-rhodamine probe fluorescence polarization; inhibition, % at 3.39 µM; actives 1.5% (n = 330,000); AID 463082;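 active = inhibition above the mean inhibition across the screen plus 3 SD, cut at about 25% in these data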;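 also: inhibitors block binding of the rhodamine activity-based probe so polarization drops; 0% = enzyme with DMSO and 100% = wells lacking pPAFAH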
Target sequence (Q13093 whole entry, looked up): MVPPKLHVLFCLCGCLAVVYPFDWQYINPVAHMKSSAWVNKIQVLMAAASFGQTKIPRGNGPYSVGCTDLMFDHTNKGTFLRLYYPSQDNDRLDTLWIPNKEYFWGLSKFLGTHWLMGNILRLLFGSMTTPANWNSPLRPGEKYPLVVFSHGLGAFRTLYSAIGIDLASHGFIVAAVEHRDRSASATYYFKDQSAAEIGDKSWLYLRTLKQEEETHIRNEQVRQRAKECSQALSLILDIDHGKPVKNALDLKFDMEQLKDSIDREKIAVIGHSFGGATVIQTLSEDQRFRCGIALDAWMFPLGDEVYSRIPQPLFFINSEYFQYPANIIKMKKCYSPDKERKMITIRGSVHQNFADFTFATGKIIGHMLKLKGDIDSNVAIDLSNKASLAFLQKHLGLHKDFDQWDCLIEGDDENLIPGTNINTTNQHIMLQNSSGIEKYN
PAFAH2 FP inh: inhibitors of human PAFAH2. inhibition, % at 3.39 µM. Q99487. actives 0.99% (n = 340,000). AID 492956. recombinant PAFAH2, FP-rhodamine activity probe, fluorescence polarization;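 active = inhibition above the mean over all tested compounds plus 3 SD, cut at about 30% in these data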;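 also: inhibitors block probe labeling of enzyme so polarization drops; 0% = enzyme with DMSO and 100% = wells lacking PAFAH2 protein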
HTRA1 conf: confirmation of human HTRA1 inhibitors; shares compounds with HTRA1 inhibitor; recombinant HTRA1, FP-rhodamine activity-based probe, fluorescence polarization; inhibition, % at 5.96 µM; actives 66% (n = 1,600);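 active = mean inhibition over three repeats above a set limit taken from the earlier primary screen, cut at about 37% in these data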;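 also: 0% = HTRA1 with DMSO and 100% = wells lacking HTRA1; inhibitors block probe binding so polarization drops and inhibition rises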
mABHD4 conf: ABHD4 (mouse) inhibition, FP confirmation; shares compounds with mABHD4 FP; purified mABHD4, FP-Rh probe fluorescence polarization; inhibition, % at 8.92 µM; actives 55% (n = 1,800); AID 720658;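 active = mean inhibition across replicates above the hit cutoff set in the primary screen, cut at about 30% in these data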;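 also: 0% = wild-type ABHD4 with DMSO and 100% = catalytically dead S159A mutant with DMSO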
Active calls of the source: *.

Screening CN(CC(=O)Nc1ccccc1Cl)C(=O)COC(=O)c1cccs1 returned PAFAH1B3 inh 10.1, HTRA1 inhibitor 0.1, mABHD4 FP 1.0, PAFAH1B2 FP inh 2.4, pPAFAH inh -1.7 and PAFAH2 FP inh 1.3.
For O=C(Nc1cccc2[nH]ncc12)NS(=O)(=O)c1ccccc1 the results were PAFAH1B3 inh 4.8, HTRA1 inhibitor 43.9*, mABHD4 FP 98.2*, PAFAH1B2 FP inh 8.9, pPAFAH inh 11.3, PAFAH2 FP inh 6.0, HTRA1 conf 7.3 and mABHD4 conf 8.0.
For O=C(Nc1ccc(F)cc1)OCc1cn(Cc2cc(F)cc(F)c2)nn1 the results were mABHD4 FP 1.4.
`Nc1ccc(C(=O)N/N=C/c2cn(Cc3ccccc3F)c3ccccc23)cc1` gave PAFAH1B3 inh 8.3, HTRA1 inhibitor -2.4, mABHD4 FP 13.2, PAFAH1B2 FP inh 8.7 and PAFAH2 FP inh -0.8.
`CCOc1cc(N2CCOCC2)c(OCC)cc1NC(=O)CN1CCc2ccccc2C1` gave PAFAH1B3 inh 1.7, HTRA1 inhibitor 4.8, mABHD4 FP 30.9*, PAFAH1B2 FP inh 3.1, pPAFAH inh 6.9, PAFAH2 FP inh 11.8 and mABHD4 conf 15.1.
For O=C(CNC(=O)C12CC3CC(CC(C3)C1)C2)NCc1ccccc1 the results were PAFAH1B3 inh -2.5, HTRA1 inhibitor 0.3, mABHD4 FP 3.5, PAFAH1B2 FP inh 4.3, pPAFAH inh 4.5 and PAFAH2 FP inh 10.6.
Screening O=C(c1ccccc1)c1ccc(N2CCOCC2)cc1 returned PAFAH1B3 inh 16.1, HTRA1 inhibitor -2.8, mABHD4 FP -8.9, PAFAH1B2 FP inh 3.0 and PAFAH2 FP inh -6.7.
For Cc1ccc(-n2c(SCC(=O)c3ccccc3Br)nnc2-c2ccncc2)cc1 the results were mABHD4 FP 2.4.
`Cc1occc1C(=O)N/N=C/C1=C(N2CCOCC2)C(=C\c2ccc(Cl)cc2)/CC1` gave PAFAH1B3 inh 2.6, HTRA1 inhibitor 6.8, mABHD4 FP 3.1, PAFAH1B2 FP inh -1.5, pPAFAH inh 8.4 and PAFAH2 FP inh -4.9.
Screening O=C(/C=C/c1ccc([N+](=O)[O-])cc1)c1ccco1 returned PAFAH1B3 inh 2.0, HTRA1 inhibitor -0.1, mABHD4 FP -1.6, PAFAH1B2 FP inh 2.9, pPAFAH inh 3.5 and PAFAH2 FP inh -4.6.
For CCCCCCCCCCCCCCCC[n+]1ccccc1 the results were PAFAH1B3 inh -4.5, HTRA1 inhibitor 70.1*, mABHD4 FP 53.6*, PAFAH1B2 FP inh -4.1, PAFAH2 FP inh 9.6, HTRA1 conf 76.6* and mABHD4 conf 49.7*.
For C=CCn1c(SCC(=O)c2ccc(O)c(O)c2)nnc1-c1ccccc1OC the results were PAFAH1B3 inh 13.1, HTRA1 inhibitor 58.6*, mABHD4 FP 29.5*, PAFAH1B2 FP inh 7.1, pPAFAH inh 27.1*, PAFAH2 FP inh 21.7, HTRA1 conf 48.9* and mABHD4 conf 9.6.
COC(=O)[C@H]1C[C@@]2(N3CCCC3)c3ccccc3N(C(=O)OC(C)(C)C)[C@H]2N1C(=O)OC(C)(C)C was read as mABHD4 FP -0.1.
Screening COCCNC(=O)c1ccc(N2CC3CC(C2)c2cccc(=O)n2C3)c(NC(=O)c2c(F)cccc2F)c1 (stereo unspecified) returned PAFAH1B3 inh 7.3, HTRA1 inhibitor 3.4, mABHD4 FP -8.7, PAFAH1B2 FP inh 1.1, pPAFAH inh 4.1 and PAFAH2 FP inh -0.4.
O=[N+]([O-])c1cc(/C=N\Nc2nc(-c3ccccc3)cs2)ccc1O was read as PAFAH1B3 inh 21.6, HTRA1 inhibitor 47.4*, mABHD4 FP 41.5*, PAFAH1B2 FP inh 12.6, pPAFAH inh 31.0*, PAFAH2 FP inh 32.1*, HTRA1 conf 49.5* and mABHD4 conf 60.8*.
For CC(C)(C)CCNc1nc(-c2ccccn2)nnc1-c1ccccc1 the results were mABHD4 FP 17.2.
For O=C(/C=C/c1ccc(Br)cc1)NC(=O)c1ccccc1O the results were PAFAH1B3 inh 4.5, HTRA1 inhibitor 14.4, mABHD4 FP -9.7, PAFAH1B2 FP inh -5.0, pPAFAH inh -1.0 and PAFAH2 FP inh 3.5.
`C=CCN(Cc1ccc(OC)cc1OC)C(C#CCCCC)c1ccccc1` (stereo unspecified) gave mABHD4 FP -3.4.
COc1cccc(/C=N/NC(=O)c2c(C)nc3ccc(Cl)cn23)c1O was read as PAFAH1B3 inh 19.9, HTRA1 inhibitor 61.6*, mABHD4 FP 35.1*, PAFAH1B2 FP inh 7.7, pPAFAH inh 23.7, PAFAH2 FP inh 19.1, HTRA1 conf 64.7* and mABHD4 conf 54.6*.
`NC(=O)NC(=O)C(Nc1ccc(N2CCCCC2)cc1)c1ccccc1` (stereo unspecified) gave PAFAH1B3 inh -2.8, HTRA1 inhibitor 52.2*, mABHD4 FP 39.8*, PAFAH1B2 FP inh 0.9, pPAFAH inh 22.4, PAFAH2 FP inh -3.3, HTRA1 conf 9.5 and mABHD4 conf 4.3.
C/C(=N\Nc1nc2c(s1)CCCC2)c1ccc(Cl)cc1 was read as PAFAH1B3 inh -8.9, HTRA1 inhibitor 54.0*, mABHD4 FP 32.5*, PAFAH1B2 FP inh 5.8, pPAFAH inh 18.8, PAFAH2 FP inh -0.4, HTRA1 conf 14.0 and mABHD4 conf 49.6*.
For O=C(COC(=O)c1ccc(F)c(S(=O)(=O)N2CCOCC2)c1)NCCc1ccccc1 the results were PAFAH1B3 inh 1.1, HTRA1 inhibitor 4.4, mABHD4 FP -3.7, PAFAH1B2 FP inh -0.3, pPAFAH inh 6.5 and PAFAH2 FP inh -0.9.
`CC(C)N=c1cc2n(-c3ccc(Cl)cc3)c3ccccc3nc-2cc1Nc1ccc(Cl)cc1` gave PAFAH1B3 inh 9.9, HTRA1 inhibitor 69.5*, mABHD4 FP 60.7*, PAFAH1B2 FP inh -2.5, pPAFAH inh 16.9, PAFAH2 FP inh 2.2, HTRA1 conf 51.2* and mABHD4 conf 78.2*.
`Cc1cc(C(=O)COc2cccc3cccnc23)c(C)n1C` gave PAFAH1B3 inh 6.6, HTRA1 inhibitor 80.4*, mABHD4 FP 74.1*, PAFAH1B2 FP inh 13.2, pPAFAH inh 26.2*, PAFAH2 FP inh 25.7, HTRA1 conf 16.3 and mABHD4 conf 12.2.
Screening S=c1nc(C2COc3ccccc3O2)[nH][nH]1 (stereo unspecified) returned PAFAH1B3 inh 7.8, HTRA1 inhibitor 9.6, mABHD4 FP -0.8, PAFAH1B2 FP inh 7.3, pPAFAH inh 2.8 and PAFAH2 FP inh 1.3.
For CCCCCCCCCCCCCCCC[n+]1ccc(C(N)=O)cc1 the results were PAFAH1B3 inh -1.1, HTRA1 inhibitor 72.6*, mABHD4 FP 41.1*, PAFAH1B2 FP inh -0.2, pPAFAH inh 13.5, PAFAH2 FP inh 8.6, HTRA1 conf 75.6* and mABHD4 conf 88.4*.
For O=c1cc(-c2ccccc2)oc2ccc3ccccc3c12 the results were HTRA1 inhibitor -9.2 and mABHD4 FP 1.4.
For O=C(Nc1ccc(F)cc1)OCc1cn(Cc2cccc(F)c2)nn1 the results were mABHD4 FP 6.7.
